Reference: ChEMBL document CHEMBL1156237, “Antiviral activity of benzimidazole derivatives. II. Antiviral activity of 2-phenylbenzimidazole derivatives” (Bioorg Med Chem, 2010)
The source made the active and inactive calls. No rule for the calls is given here.

What was measured:
[1] = test system: Human immunodeficiency virus 1; experiment: Antiviral activity against HIV1 3B infected in human MT4 cells assessed as protection from virus-induced cytopathogenicity after 4 days by MTT method; assay type: functional, organism-based
How it was run: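 MT-4 cells, 1 × 10^4/well in RPMI with or without serial compound dilutions, infected with HIV-1 IIIB, 100 CCID50 (m.o.i. 0.01). Protection from virus-induced cytopathogenicity read by MTT.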

[2] = test system: Vesicular stomatitis virus; experiment: Antiviral activity against VSV Indiana lab infected in african green monkey Vero cells after 2 days by plaque reduction assay; assay type: functional, organism-based
[3] = test system: Poliovirus 1; experiment: Antiviral activity against Polio virus type1 Sabin strain Chat infected in african green monkey Vero cells after 2 days by plaque reduction assay; assay type: functional, organism-based, Human poliovirus 1 strain Sabin; settings: Enterovirus C, 48 h
[4] = Cytotoxicity against BHK cells after 48 to 96 hrs by MTT assay; assay type: cell-based, Mesocricetus auratus; settings: hamster
How it was run: (§1)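 Cell seeding: MDBK at 6 × 10^5 cells/mL in MEM-E with 10% horse serum and 1 mM Na pyruvate; BHK at 1 × 10^6 cells/mL in MEM-E with 10% FBS. Serial compound dilutions, 37 °C, 5% CO2. Viability of mock-infected cells by MTT after 48–96 h; CC50 is the concentration reducing viability by 50%.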

[5] = test system: Coxsackievirus B2; experiment: Antiviral activity against Human coxsackievirus B2 Ohio-1 infected in african green monkey Vero cells after 3 days by plaque reduction assay; assay type: functional, organism-based, Coxsackievirus B2 (strain Ohio-1); settings: Enterovirus B, Vero, 72 h
How it was run: (§2)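 Plaque reduction assay. Vero 76 cells at 2 × 10^5/well, grown overnight to confluence in D-MEM with 10% FBS. Infected 2 h with 50–100 PFU/well, unadsorbed virus removed. Overlay of D-MEM with 1% inactivated FBS and 0.75% methylcellulose, with or without serial compound dilutions. Incubated at 37 °C for 3 days (HSV-1 KOS, CVB-2 Ohio-1) or 5 days (RSV A2). Fixed and stained with crystal violet in 50% ethanol; plaques counted; EC50 by linear regression.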

[6] = Cytotoxicity against MDBK cells after 48 to 96 hrs by MTT assay; assay type: cell-based, Bos taurus; settings: cattle, MDBK cells; how it was run: as §1
[7] = Cytotoxicity against african green monkey Vero cells; assay type: cell-based; settings: chlorocebus sabaeus
How it was run: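 Vero 76 monolayers exposed to serial compound dilutions, run in parallel on the same 24-well plates as the plaque-reduction assays. CC50 is the concentration reducing viability of mock-infected cells by 50%.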

[8] = test system: Respiratory syncytial virus; experiment: Antiviral activity against RSV A2 infected in african green monkey Vero cells after 5 days by plaque reduction assay; assay type: functional, organism-based; how it was run: as §2
[9] = test system: Yellow fever virus; experiment: Antiviral activity against Yellow fever virus 17D infected in BHK cells assessed as protection from virus-induced cytopathogenicity after 3 to 4 days by MTT method; assay type: functional, organism-based
[10] = Cytotoxicity against human MT4 cells after 96 hrs by MTT assay; assay type: cell-based; settings: MT4 cells
How it was run: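 Exponentially growing MT-4 cells at 1 × 10^5 cells/mL in RPMI-1640 with 10% FCS, exposed to serial compound dilutions at 37 °C, 5% CO2. Viability by MTT after 96 h; CC50 is the concentration reducing viability of mock-infected cells by 50%.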

[11] = test system: Bovine viral diarrhea virus 1; experiment: Antiviral activity against Bovine viral diarrhea virus NADL infected in MDBK cells assessed as protection from virus-induced cytopathogenicity after 3 to 4 days by MTT method; assay type: functional, organism-based, Bovine viral diarrhea virus 1-NADL; settings: Bovine viral diarrhea virus isolates and strains, MDBK
How it was run: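 Cytopathogenicity protection assay. MDBK cells at 3 × 10^4/well, grown overnight to confluence. Infected with BVDV NADL at m.o.i. 0.01 in MEM-E with 0.5% inactivated FBS, 1 mM Na pyruvate and 1% kanamycin. Serial compound dilutions added after 1 h. After 3–4 days at 37 °C, viability read by MTT; EC50 is the concentration giving 50% protection.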

[12] = test system: Vaccinia virus; experiment: Antiviral activity against Vaccinia virus Elstree-Lister infected in african green monkey Vero cells after 3 days by plaque reduction assay; assay type: functional, organism-based; settings: Orthopoxvirus vaccinia, 72 h
[13] = test system: Human alphaherpesvirus 1; experiment: Antiviral activity against HSV1 KOS infected in african green monkey Vero cells after 3 days by plaque reduction assay; assay type: functional, organism-based; settings: Human alphaherpesvirus 1, KOS, 72 h; how it was run: as §2
[14] = human respiratory syncytial virus, A2, Vero, 120 h

Row | Compound | Activity [1] | Activity [2] | EC50 [3] [µM] | CC50 [4] [µM] | EC50 [5] [µM] | CC50 [6] [µM] | CC50 [7] [µM] | EC50 [8, 14] [µM] | EC50 [9] [µM] | CC50 at 96 h [10] [µM] | EC50 [11] [µM] | EC50 [12] [µM] | EC50 [13] [µM] | EC50 ([8]; vero) [µM]
1 | O=[N+]([O-])c1ccccc1-c1nc2ccccc2[nH]1 | inactive | inactive | > 100 | > 100 | > 100 | > 100 | > 100 | 40 | > 100 | 60 | > 100 | > 100 | > 100 | –
2 | C[C@@]1(O)[C@H](O)[C@@H](CO)O[C@H]1n1cnc2c(=O)[nH]c(N)nc21 [2'-B-METHYL-GUANOSINE] | – | – | > 100 | 90 | 20 | > 100 | > 100 | > 100 | 1.8 | > 100 | – | > 100 | > 100 | –
3 | NC(=O)c1ncn([C@@H]2O[C@H](CO)[C@@H](O)[C@H]2O)n1 [RIBAVIRIN] | – | – | > 100 | > 100 | > 100 | > 100 | > 100 | 7 | > 100 | – | – | > 100 | > 100 | –
4 | COc1c(C)c2c(c(O)c1C/C=C(\C)CCC(=O)O)C(=O)OC2 [MYCOPHENOLIC ACID] | – | – | > 13 | > 100 | > 13 | – | ≥ 13 | 0.6 | > 100 | – | > 42 | – | > 13 | –
5 | C#C[C@@]1(O)[C@H](O)[C@@H](CO)O[C@H]1n1ccc(N)nc1=O [2'-ETHYNYL-D-CYTIDINE] | – | – | 23 | > 100 | 27 | > 100 | > 100 | > 100 | > 100 | ≥ 100 | 38 | > 100 | > 100 | –
6 | O=C(Nc1ccc(-c2nc3cc(C(F)(F)F)ccc3[nH]2)cc1)Nc1ccc(-c2nc3cc(C(F)(F)F)ccc3[nH]2)cc1 | inactive | inactive | > 100 | 17 | > 100 | > 100 | > 100 | – | > 17 | > 100 | > 100 | – | > 100 | –
7 | O=C(CN1CCOCC1)Nc1ccc(-c2nc3cc(C(F)(F)F)ccc3[nH]2)cc1 | inactive | inactive | > 100 | 86 | > 100 | > 100 | > 100 | – | > 86 | > 100 | > 100 | – | > 100 | –
8 | O=c1cnn([C@@H]2O[C@H](CO)[C@@H](O)[C@H]2O)c(=O)[nH]1 (stereo in doubt; form 2) [6-AZAURIDINE] | – | – | – | > 100 | > 20 | > 100 | – | – | 26 | – | > 100 | – | > 20 | 1.2
9 | O=C(CN1CCCCC1)Nc1ccc(-c2nc3ccccc3[nH]2)cc1 | inactive | inactive | > 100 | 31 | 17 | 18 | > 100 | – | > 31 | 31 | 7 | – | > 100 | –
10 | CC(=O)Nc1ccc(-c2nc3ccccc3[nH]2)cc1 | inactive | inactive | > 100 | > 100 | 87 | > 100 | > 100 | – | > 100 | 100 | 90 | – | > 100 | –
11 | O=c1cnn([C@@H]2O[C@H](CO)[C@@H](O)[C@H]2O)c(=O)[nH]1 (stereo in doubt; form 1) [6-AZAURIDINE] | – | – | > 20 | – | – | – | – | 1.2 | – | – | – | 11 | – | –
12 | O=C(CN1CCSCC1)Nc1ccc(-c2nc3cc(C(F)(F)F)ccc3[nH]2)cc1 | inactive | inactive | > 100 | > 100 | > 100 | > 100 | > 100 | – | > 100 | 6 | > 100 | – | > 100 | –
13 | Nc1nc2c(ncn2COCCO)c(=O)[nH]1 [ACYCLOVIR] | – | – | > 100 | > 100 | > 100 | > 100 | > 100 | > 100 | > 100 | > 100 | > 100 | > 100 | 3 | –
14 | CN1CCN(CC(=O)Nc2ccc(-c3nc4cc(Cl)c(Cl)cc4[nH]3)cc2)CC1 | inactive | inactive | 89 | 41 | > 100 | 90 | > 100 | – | > 41 | 11 | 4 | 6 | 51 | –
15 | O=C(CN1CCCC1)Nc1ccc(-c2nc3ccccc3[nH]2)cc1 | inactive | inactive | 90 | 55 | 11 | 70 | > 100 | – | 19 | 40 | 10 | – | > 100 | –
16 | Nc1ccc(-c2nc3cc(C(F)(F)F)ccc3[nH]2)cc1 | inactive | inactive | 47 | 100 | 17 | 82 | > 100 | – | > 100 | 62 | 15 | – | > 100 | –
